From PubChem BioAssay
Xi reactivation: activators of X-chromosome reactivation in mouse fibroblasts; XiGFP mouse fibroblasts, % GFP-positive cells imaging, 3 d; cells co-treated with 5-aza-dC sensitizer; scaled so ellipticine positive control = 100%; activation, % at 7.58 µM; hit rate 0.055% among 360,000;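 active = mean normalized replicate activation at least 10% and every replicate at or above 10%; inconclusive = only one of the two criteria met; inactive = mean below 10% and not all replicates reach 10%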;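 note: 0% = median of on-plate neutral control wells and 100% = ellipticine 6 µM median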
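assay system = SV40-immortalized XiGFP fibroblast cells, line 68-5-11 | buffer or medium = DMEM plus 5-aza-dC sensitizer | doses = single-point pinned compound dosing | times = 3-day compound exposure, then 15 min fixation at room temperature | benchmarks = positive control ellipticine, 6 µM final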
C2C12 statin: suppressors of simvastatin-induced myotoxicity in C2C12 myotubes. hit rate 0.78% among 330,000. ATP luminescence, 48 h; scaled: DMSO 0, geranylgeraniol control 100. rescue of ATP level, % at 7.49 µM;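 active = mean ATP rescue above about 67%, or every replicate alone reaching that limit, limit read from the data, passing the limit was not always enough; inconclusive = no clear call, values can overlap the other calls; inactive = mean under the limit and some replicate under it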;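 note: myotubes were challenged with 10 µM simvastatin during compound exposure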
PglD DTNB: inhibitors of Campylobacter jejuni PglD acetyltransferase; AID 602405; purified PglD enzyme, DTNB colorimetric CoA detection; hit rate 0.098% among 360,000; inhibition, % at 12.5 µM; in the data active = inhibition above about 16%, passing the limit was not always enough; inconclusive = no clear call, values can overlap the other calls
FGF22 binding-1: shifts melting point of recombinant human FGF22; recombinant FGF22 thermal shift, SYPRO orange fluorescence; percent of sucrose octasulfate shift, DMSO zero; activity (Tm shift, normalised), % at 9.99 µM; hit rate 1.5% among 340,000; AID 651658;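 active = mean Tm shift, scaled 0 neutral to 100 positive control, at about 1.3% or above, every replicate too, limit read from the data; inconclusive = no clear call, values can overlap the other calls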
Target sequence (Q9HCT0 whole entry, looked up): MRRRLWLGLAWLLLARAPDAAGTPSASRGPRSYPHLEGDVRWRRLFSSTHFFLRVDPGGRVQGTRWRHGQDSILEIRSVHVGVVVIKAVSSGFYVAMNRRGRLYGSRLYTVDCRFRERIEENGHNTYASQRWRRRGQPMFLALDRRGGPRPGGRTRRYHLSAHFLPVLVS
DENV2 CPE rescue: DENV2-induced cell death inhibition. CPE inhibition, % at 9.99 µM. hit rate 1.7% among 350,000. AID 651640. DENV2-infected cells, cytopathic effect rescue, plate reader; in the data active = CPE inhibition above about 20%, passing the limit was not always enough; inconclusive = no clear call, values can overlap the other calls; tested in BHK-21 cells;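 note: 0% = median of neutral control wells and 100% = median of positive control wells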
E-sel inducer: induces E-selectin expression in human endothelial cells; P16581; HUVEC E-selectin immunofluorescence imaging; normalized: neutral wells 0, TNF-alpha wells 100; activation, % at 7.58 µM; hit rate 0.37% among 260,000; AID 686992;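 active = mean E-selectin-positive cell signal at least 10% of the positive control, reached in at least 60% of replicates, without over 20% cell loss; inconclusive = no rule given, readout overlaps actives, possibly toxicity-flagged; inactive = the rest, including those meeting only one limit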
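Test system: HUVEC | Signal: Immunofluorescence imaging | Read-out: Percent E-selectin-positive cells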
FGF22 binding-2: FGF22 (human) binding in thermal shift | AID 720646 | hit rate 2% among 1,000 | recombinant FGF22 thermal shift, SYPRO orange fluorescence | thermal shift activity, °C (ΔTm) at 38 µM | shares compounds with FGF22 binding-1;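 active = fitted rise in melting shift crosses a set limit at or below the top valid dose tested; inconclusive = flat fit at mid-level activity, or a poor quality fit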
SYPRO no-protein: shows thermal shift signal without protein, FGF22 counter-screen | compound-only SYPRO orange thermal shift counter-screen, no protein | shares compounds with FGF22 binding-1 | hit rate 2% among 1,000 | AC50, µM (series often up to 38 µM);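 active = rising signal whose fitted curve reaches the 0.54 level within the top valid dose, showing a melting point, actives reach about 13 µM in these data; inactive = the rest, including activity in the opposite direction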; note: value is where the raw curve crosses a fixed level and not half-maximal
The depositor's hits bear a star; i = inactive; ? = inconclusive; · = no result shown; ! = not confirmed by another sample; [ ] = another dose, or the depositor's remark. In the library only some 3.3% were active in any assay of this set; here they are far more common.

SMILES	Xi reactivation	C2C12 statin	PglD DTNB	FGF22 binding-1	DENV2 CPE rescue	E-sel inducer	FGF22 binding-2	SYPRO no-protein
COc1cccc(S(=O)(=O)N2CC[C@@H]3[C@H](CO)N(C)c4ccc(C#Cc5cccnc5)cc4[C@@H]32)c1	0	-14	9	0	-28	0	·	·
CC(C)[C@H]1C(=O)N[C@@H](c2ccc3c(c2)OCO3)CC=CC[C@H](C)Oc2ccccc2C(=O)N1C (mixture of isomers)	0	·	·	·	·	·	·	·
C[C@H]1CN([C@@H](C)CO)C(=O)c2cccc(NC(=O)C3CCOCC3)c2O[C@H]1CN(C)Cc1ccc(Oc2ccccc2)cc1	0	-33	6	0	-4	?	·	·
CC1CCN(Cc2c(C(=O)N/N=C/c3ccc(OC(C)C)cc3)nnn2-c2nonc2N)CC1	0	1	4	1.5*	-5	·	-0.12	i
COc1cc(OC)cc(C(=O)Nc2nc3ccc(S(C)(=O)=O)cc3s2)c1	0	·	1	1.4*	-5	0	0.02	i
CCNC(=O)[C@H]1[C@H](CO)[C@H]2Cn3c(ccc(-c4cccnc4)c3=O)[C@@H]1N2Cc1ccccc1	0	-3	0	0	9	0	·	·
COC(=O)C[C@@H]1CC[C@H]2[C@@H](COc3ccc(NC(=O)NC(C)C)cc3C(=O)N2C)O1	0	12	-2	1.3*	0	0	0.025	i
COc1ccc(S(=O)(=O)N/N=c2\oc3c(OC)cccc3cc2S(=O)(=O)c2ccc(C)cc2)cc1OC	0	·	·	1.7*	-4	·	-0.042	i
COc1ccc(/C=C(\NC(=O)c2ccccc2)C(=O)N2CCN(C)CC2)cc1	0	7	2	0	7	·	·	·
COCC(=O)N1[C@H](CO)[C@H]2c3ccccc3NC[C@H]21	0	12	1	15*	32*	0	0.036	i
C[C@H](CO)N1C[C@H](C)[C@@H](CN(C)C(=O)Nc2ccc3c(c2)OCO3)OCCCC[C@H](C)Oc2ccc(NC(=O)Nc3ccccc3)cc2C1=O	0	·	-1	0	6	·	·	·
CC(=O)c1cccc(NC(=O)C2CCCN2S(=O)(=O)c2cccs2)c1 (configuration not stated)	0	-6	1	17*	-13	0	-0.082	i
O=c1c2ccccc2[nH]c2ccc(F)cc12	0	·	·	1.5*	-10	·	-0.051	i
O=C(NC1CCCCC1)C(c1ccccc1F)N(Cc1ccco1)C(=O)c1ccccn1 (configuration not stated)	0	6	0	0	0	·	·	·
CO[C@H]1CN(C)C(=O)c2ccc(NC(=O)CC(F)(F)F)cc2OC[C@H](C)N(C(=O)C2CCOCC2)C[C@@H]1C	0	·	·	0	4	0	·	·
OC[C@H]1[C@H](c2ccc(C#CC3(O)CCCC3)cc2)[C@@H]2CN(Cc3cccnc3)CCCCN12	0	·	1	0	0	0	·	·
CCN1C(=O)C(CC(=O)Nc2ccc(OC)cc2)N(Cc2ccc3c(c2)OCO3)C1=S (configuration not stated)	0	·	·	2.0*	5	-3	0.007	i
CCCN1[C@@H]2c3ccc(-c4cccnc4)c(=O)n3C[C@H]1[C@H](CO)[C@H]2C(=O)NC1CCCC1	0	·	·	·	6	0	·	·
O=C(NCC1CC1)c1onc(CSc2ccc(F)cc2)c1C(=O)NCC1CC1	0	0	4	37*	-12	0	-0.12	11µM*
CO[C@@H]1CN(C)C(=O)c2cc(NC(=O)C3CCCC3)ccc2OC[C@H](C)N(CC2CC2)C[C@H]1C	0	6	-1	0	3	0	·	·
COc1ccc(/C=N/NC(=O)c2cc(-c3ccc4c(c3)OCO4)n[nH]2)cc1OC	0	·	·	1.5*	-9	·	0.19	i
O=C1Cc2ccccc2C(=O)N1c1cccc(Cl)c1	0	33	5	2.2*	2	·	0.02	i
CN(C)CC(=O)N[C@@H]1CC[C@H](CCn2cc(C3CC3)nn2)O[C@H]1CO	0	0	-1	0	13	0	·	·
CCn1c2ccccc2c2cc(/C=N/NC(=O)c3ccncc3)ccc21	0	-16	3	1.5*	0	·	0.13	i
COc1ccc(-c2nc3ccc([N+](=O)[O-])cc3[nH]2)cc1	0	·	·	2.6*	-7	-2	0.11	i
SMILES	Xi reactivation	C2C12 statin	PglD DTNB	FGF22 binding-1	DENV2 CPE rescue	E-sel inducer	FGF22 binding-2	SYPRO no-protein
CCc1ccc2nc(N)sc2c1	0	·	·	2.4*	-8	·	-0.067	i
C/C(=N\NC(=O)c1nnn(-c2nonc2N)c1CSc1ccc(C)cc1)c1cccnc1	0	-35	1	1.7*	-1	1	-0.024	i
COc1ccc(NC(=O)CN(C)S(=O)(=O)c2ccc(Br)s2)cc1	0	58	-2	0	-3	0	·	·
COc1cccc(S(=O)(=O)Nc2ccc3c(c2)OC[C@@H](C)NC[C@H](C)[C@@H](OC)CN(C)C3=O)c1	0	13	2	0	-13	0	·	·
Oc1cc(O)cc(C=Cc2ccc(O)c(O)c2)c1	0	·	·	2.0*	-1	0	0.073	i
CC(C)C#Cc1ccc([C@@H]2[C@@H](CO)N3C(=O)CN(C(=O)C4CCCCC4)C[C@@H]23)cc1	0	·	·	1.3*	5	0	0.22	i
COc1ccc(CNC(=O)C[C@@H]2C[C@H]3c4cc(NC(=O)C5CCC5)ccc4O[C@H]3[C@H](CO)O2)cc1	0	1	1	0	1	0	·	·
CC(C)C(c1nnnn1CCc1ccccc1)N1CCSCC1 (configuration not stated)	0	·	·	3.1*	2	·	0.032	i
O=S(=O)(O)c1cccc2cccc(Nc3ccccc3)c12	0	·	-1	1.5*	-1	2	0.012	i
COc1ccc(S(=O)(=O)Nc2ccc3c(c2)C(=O)N([C@@H](C)CO)C[C@H](C)[C@@H](CN(C)C(=O)CCCN(C)C)OCCCC[C@H](C)O3)cc1	0	33	0	0	-4	0	·	·
COc1cccc(CNC(=O)C2(C)CCCCN2C)c1 (configuration not stated)	0	2	-2	2.6*	-6	0	-0.1	i
C[C@@H]1CN([C@@H](C)CO)C(=O)c2cc(NC(=O)CCN3CCOCC3)ccc2O[C@H]1CN(C)S(=O)(=O)c1ccccc1	-1	3	1	0	-8	0	·	·
